Test results taken from ChEMBL document CHEMBL4689842, “EUbOPEN Chemogenomics Library wave 1” (2021).

Test system: U2OS
Assay: Multiplex assay against U2OS
Assay type: toxicity, cell-based
Settings: human
Procedure, shortened: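 Cells stained live at seeding with Hoechst33342, BioTracker Green Microtubule Cytoskeleton Dye, MitoTracker Red and Annexin V Alexa Fluor 680 were imaged on a CQ1 microscope at 37°C and 5% CO2 after compound addition. Their classification by CellPathfinder machine-learning gating ran from Hoechst high-intensity objects versus normal cells, to healthy, pyknosed or fragmented nuclei among normal cells, to mitotic or apoptotic among pyknosed cells. Tubulin, mitochondrial-mass and membrane-permeability phenotypes are per cents of healthy-nucleus cells.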

[1] = 12 h, 1 µM, compound concentration 1 uM, replicate 1
[2] = 12 h, 1 µM, compound concentration 1 uM, replicate 2
[3] = 12 h, 10 µM, compound concentration 10 uM, replicate 1
[4] = 12 h, 10 µM, compound concentration 10 uM, replicate 2
[5] = 24 h, 1 µM, compound concentration 1 uM, replicate 1
[6] = 24 h, 1 µM, compound concentration 1 uM, replicate 2
[7] = 24 h, 10 µM, compound concentration 10 uM, replicate 1
[8] = 24 h, 10 µM, compound concentration 10 uM, replicate 2
[9] = 48 h, 1 µM, compound concentration 1 uM, replicate 1
[10] = 48 h, 1 µM, compound concentration 1 uM, replicate 2
[11] = 48 h, 10 µM, compound concentration 10 uM, replicate 1
[12] = 48 h, 10 µM, compound concentration 10 uM, replicate 2

SMILES: COc1cc2ncn(-c3cc(OCc4ccccc4C(F)(F)F)c(C(N)=O)s3)c2cc1OC [GW843682X]
- Population Apoptotic (%) [1]: 54%
- Population Fragmented Nuclei (%) [1]: 15%
- Population Healthy Nuclei (%) [1]: 78%
- Population Hoechst High Intensity Objects (%) [1]: 7%
- Population Membrane Permeable-Phenotype (%) [1]: 12%
- Population Mitochondria Different-Phenotype (%) [1]: 17%
- Population Mitotic Cells (%) [1]: 45%
- Population Normal (%) [1]: 92%
- Population Pyknosed Nuclei (%) [1]: 6%
- Population Tubulin-Different-Phenotype (%) [1]: 28%
- Total Cell Count [1]: 170
- Population Apoptotic (%) [2]: 50%
- Population Fragmented Nuclei (%) [2]: 9%
- Population Healthy Nuclei (%) [2]: 80%
- Population Hoechst High Intensity Objects (%) [2]: 10%
- Population Mitochondria Different-Phenotype (%) [2]: 10%
- Population Mitotic Cells (%) [2]: 50%
- Population Normal (%) [2]: 89%
- Population Pyknosed Nuclei (%) [2]: 9%
- Population Tubulin-Different-Phenotype (%) [2]: 20%
- Total Cell Count [2]: 83
- Population Apoptotic (%) [3]: 54%
- Population Fragmented Nuclei (%) [3]: 12%
- Population Healthy Nuclei (%) [3]: 71%
- Population Hoechst High Intensity Objects (%) [3]: 13%
- Population Membrane Permeable-Phenotype (%) [3]: 28%
- Population Mitochondria Different-Phenotype (%) [3]: 83%
- Population Mitotic Cells (%) [3]: 45%
- Population Normal (%) [3]: 86%
- Population Pyknosed Nuclei (%) [3]: 15%
- Population Tubulin-Different-Phenotype (%) [3]: 97%
- Total Cell Count [3]: 185
- Population Apoptotic (%) [4]: 50%
- Population Fragmented Nuclei (%) [4]: 13%
- Population Healthy Nuclei (%) [4]: 75%
- Population Hoechst High Intensity Objects (%) [4]: 6%
- Population Membrane Permeable-Phenotype (%) [4]: 25%
- Population Mitochondria Different-Phenotype (%) [4]: 88%
- Population Mitotic Cells (%) [4]: 50%
- Population Normal (%) [4]: 93%
- Population Pyknosed Nuclei (%) [4]: 11%
- Population Tubulin-Different-Phenotype (%) [4]: 98%
- Total Cell Count [4]: 68
- Population Apoptotic (%) [5]: 62%
- Population Fragmented Nuclei (%) [5]: 14%
- Population Healthy Nuclei (%) [5]: 76%
- Population Hoechst High Intensity Objects (%) [5]: 3%
- Population Mitochondria Different-Phenotype (%) [5]: 22%
- Population Mitotic Cells (%) [5]: 37%
- Population Normal (%) [5]: 96%
- Population Pyknosed Nuclei (%) [5]: 8%
- Population Tubulin-Different-Phenotype (%) [5]: 20%
- Total Cell Count [5]: 166
- Population Apoptotic (%) [6]: 55%
- Population Fragmented Nuclei (%) [6]: 11%
- Population Healthy Nuclei (%) [6]: 74%
- Population Hoechst High Intensity Objects (%) [6]: 5%
- Population Membrane Permeable-Phenotype (%) [6]: 10%
- Population Mitochondria Different-Phenotype (%) [6]: 19%
- Population Mitotic Cells (%) [6]: 44%
- Population Normal (%) [6]: 94%
- Population Pyknosed Nuclei (%) [6]: 14%
- Population Tubulin-Different-Phenotype (%) [6]: 17%
- Total Cell Count [6]: 85
- Population Apoptotic (%) [7]: 51%
- Population Fragmented Nuclei (%) [7]: 14%
- Population Healthy Nuclei (%) [7]: 66%
- Population Hoechst High Intensity Objects (%) [7]: 9%
- Population Membrane Permeable-Phenotype (%) [7]: 42%
- Population Mitochondria Different-Phenotype (%) [7]: 90%
- Population Mitotic Cells (%) [7]: 48%
- Population Normal (%) [7]: 90%
- Population Pyknosed Nuclei (%) [7]: 18%
- Population Tubulin-Different-Phenotype (%) [7]: 98%
- Total Cell Count [7]: 190
- Population Apoptotic (%) [8]: 50%
- Population Fragmented Nuclei (%) [8]: 13%
- Population Healthy Nuclei (%) [8]: 69%
- Population Membrane Permeable-Phenotype (%) [8]: 41%
- Population Mitochondria Different-Phenotype (%) [8]: 91%
- Population Mitotic Cells (%) [8]: 50%
- Population Pyknosed Nuclei (%) [8]: 17%
- Population Tubulin-Different-Phenotype (%) [8]: 97%
- Total Cell Count [8]: 67
- Population Apoptotic (%) [9]: 71%
- Population Fragmented Nuclei (%) [9]: 16%
- Population Healthy Nuclei (%) [9]: 66%
- Population Hoechst High Intensity Objects (%) [9]: 8%
- Population Membrane Permeable-Phenotype (%) [9]: 16%
- Population Mitochondria Different-Phenotype (%) [9]: 33%
- Population Mitotic Cells (%) [9]: 28%
- Population Normal (%) [9]: 91%
- Population Pyknosed Nuclei (%) [9]: 16%
- Population Tubulin-Different-Phenotype (%) [9]: 18%
- Total Cell Count [9]: 160
- Population Apoptotic (%) [10]: 62%
- Population Fragmented Nuclei (%) [10]: 9%
- Population Healthy Nuclei (%) [10]: 79%
- Population Hoechst High Intensity Objects (%) [10]: 6%
- Population Membrane Permeable-Phenotype (%) [10]: 27%
- Population Mitochondria Different-Phenotype (%) [10]: 37%
- Population Mitotic Cells (%) [10]: 37%
- Population Normal (%) [10]: 93%
- Population Pyknosed Nuclei (%) [10]: 10%
- Population Tubulin-Different-Phenotype (%) [10]: 34%
- Total Cell Count [10]: 91
- Population Apoptotic (%) [11]: 78%
- Population Fragmented Nuclei (%) [11]: 17%
- Population Healthy Nuclei (%) [11]: 53%
- Population Hoechst High Intensity Objects (%) [11]: 9%
- Population Membrane Permeable-Phenotype (%) [11]: 71%
- Population Mitochondria Different-Phenotype (%) [11]: 93%
- Population Mitotic Cells (%) [11]: 21%
- Population Normal (%) [11]: 90%
- Population Pyknosed Nuclei (%) [11]: 29%
- Population Tubulin-Different-Phenotype (%) [11]: 97%
- Total Cell Count [11]: 187
- Population Apoptotic (%) [12]: 71%
- Population Fragmented Nuclei (%) [12]: 18%
- Population Healthy Nuclei (%) [12]: 62%
- Population Hoechst High Intensity Objects (%) [12]: 6%
- Population Membrane Permeable-Phenotype (%) [12]: 68%
- Population Mitochondria Different-Phenotype (%) [12]: 88%
- Population Mitotic Cells (%) [12]: 28%
- Population Normal (%) [12]: 93%
- Population Pyknosed Nuclei (%) [12]: 19%
- Total Cell Count [12]: 78
